Laboratory results from ChEMBL document CHEMBL5058577, “EUbOPEN Chemogenomics Library 2 (Multiplex)” (2022).

System: Fibroblast
Assay: Multiplex assay against human fibroblast
Assay type: toxicity, cell-based
Outline: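 Four dyes were applied at seeding to live cells: Hoechst33342, BioTracker Green Microtubule Cytoskeleton Dye, MitoTracker Red and Annexin V Alexa Fluor 680. Imaging after compound addition used a CQ1 microscope at 37°C and 5% CO2. CellPathfinder machine-learning gating then sorted cells into Hoechst high-intensity objects or normal cells, normal cells into healthy, pyknosed or fragmented nuclei, and pyknosed cells into mitotic or apoptotic, with tubulin, mitochondrial-mass and membrane-permeability phenotypes given as per cents of healthy-nucleus cells.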

[1] = 12 h, 1 µM, compound concentration 1 uM, replicate 1
[2] = 12 h, 1 µM, compound concentration 1 uM, replicate 2
[3] = 12 h, 10 µM, compound concentration 10 uM, replicate 1
[4] = 12 h, 10 µM, compound concentration 10 uM, replicate 2
[5] = 24 h, 1 µM, compound concentration 1 uM, replicate 1
[6] = 24 h, 1 µM, compound concentration 1 uM, replicate 2
[7] = 24 h, 10 µM, compound concentration 10 uM, replicate 1
[8] = 24 h, 10 µM, compound concentration 10 uM, replicate 2
[9] = 48 h, 1 µM, compound concentration 1 uM, replicate 1
[10] = 48 h, 1 µM, compound concentration 1 uM, replicate 2
[11] = 48 h, 10 µM, compound concentration 10 uM, replicate 1
[12] = 48 h, 10 µM, compound concentration 10 uM, replicate 2

Cc1cnc(-c2cc(N3CCN(C(=O)CCS(C)(=O)=O)CC3)ncc2Cl)c(C)c1
Population Apoptotic (%) [1]: 36%
Population Fragmented Nuclei (%) [1]: 9%
Population Healthy Nuclei (%) [1]: 71%
Population Hoechst High Intensity Objects (%) [1]: 1%
Population Membrane Permeable-Phenotype (%) [1]: 0%
Population Mitochondria Different-Phenotype (%) [1]: 7%
Population Mitotic Cells (%) [1]: 63%
Population Normal (%) [1]: 98%
Population Pyknosed Nuclei (%) [1]: 19%
Population Tubulin-Different-Phenotype (%) [1]: 20%
Total Cell Count [1]: 99
Population Apoptotic (%) [2]: 31%
Population Fragmented Nuclei (%) [2]: 22%
Population Healthy Nuclei (%) [2]: 36%
Population Hoechst High Intensity Objects (%) [2]: 9%
Population Membrane Permeable-Phenotype (%) [2]: 7%
Population Mitochondria Different-Phenotype (%) [2]: 10%
Population Mitotic Cells (%) [2]: 68%
Population Normal (%) [2]: 90%
Population Pyknosed Nuclei (%) [2]: 41%
Population Tubulin-Different-Phenotype (%) [2]: 50%
Total Cell Count [2]: 85
Population Apoptotic (%) [3]: 40%
Population Fragmented Nuclei (%) [3]: 13%
Population Healthy Nuclei (%) [3]: 71%
Population Hoechst High Intensity Objects (%) [3]: 4%
Population Membrane Permeable-Phenotype (%) [3]: 1%
Population Mitochondria Different-Phenotype (%) [3]: 2%
Population Mitotic Cells (%) [3]: 60%
Population Normal (%) [3]: 95%
Population Pyknosed Nuclei (%) [3]: 14%
Population Tubulin-Different-Phenotype (%) [3]: 24%
Total Cell Count [3]: 142
Population Apoptotic (%) [4]: 26%
Population Fragmented Nuclei (%) [4]: 21%
Population Healthy Nuclei (%) [4]: 63%
Population Hoechst High Intensity Objects (%) [4]: 1%
Population Mitotic Cells (%) [4]: 73%
Population Normal (%) [4]: 98%
Population Pyknosed Nuclei (%) [4]: 15%
Population Tubulin-Different-Phenotype (%) [4]: 37%
Total Cell Count [4]: 121
Population Apoptotic (%) [5]: 54%
Population Fragmented Nuclei (%) [5]: 10%
Population Healthy Nuclei (%) [5]: 76%
Population Hoechst High Intensity Objects (%) [5]: 6%
Population Membrane Permeable-Phenotype (%) [5]: 2%
Population Mitochondria Different-Phenotype (%) [5]: 4%
Population Mitotic Cells (%) [5]: 45%
Population Normal (%) [5]: 93%
Population Pyknosed Nuclei (%) [5]: 12%
Population Tubulin-Different-Phenotype (%) [5]: 30%
Total Cell Count [5]: 97
Population Apoptotic (%) [6]: 47%
Population Fragmented Nuclei (%) [6]: 35%
Population Healthy Nuclei (%) [6]: 38%
Population Hoechst High Intensity Objects (%) [6]: 10%
Population Membrane Permeable-Phenotype (%) [6]: 3%
Population Mitochondria Different-Phenotype (%) [6]: 0%
Population Mitotic Cells (%) [6]: 52%
Population Normal (%) [6]: 89%
Population Pyknosed Nuclei (%) [6]: 25%
Population Tubulin-Different-Phenotype (%) [6]: 61%
Total Cell Count [6]: 91
Population Apoptotic (%) [7]: 46%
Population Fragmented Nuclei (%) [7]: 10%
Population Healthy Nuclei (%) [7]: 79%
Population Hoechst High Intensity Objects (%) [7]: 0%
Population Membrane Permeable-Phenotype (%) [7]: 2%
Population Mitochondria Different-Phenotype (%) [7]: 6%
Population Mitotic Cells (%) [7]: 53%
Population Normal (%) [7]: 99%
Population Pyknosed Nuclei (%) [7]: 9%
Population Tubulin-Different-Phenotype (%) [7]: 28%
Total Cell Count [7]: 135
Population Apoptotic (%) [8]: 42%
Population Fragmented Nuclei (%) [8]: 19%
Population Healthy Nuclei (%) [8]: 67%
Population Hoechst High Intensity Objects (%) [8]: 4%
Population Mitochondria Different-Phenotype (%) [8]: 9%
Population Mitotic Cells (%) [8]: 57%
Population Normal (%) [8]: 95%
Population Pyknosed Nuclei (%) [8]: 12%
Population Tubulin-Different-Phenotype (%) [8]: 38%
Total Cell Count [8]: 116
Population Apoptotic (%) [9]: 69%
Population Fragmented Nuclei (%) [9]: 19%
Population Healthy Nuclei (%) [9]: 58%
Population Hoechst High Intensity Objects (%) [9]: 2%
Population Membrane Permeable-Phenotype (%) [9]: 0%
Population Mitochondria Different-Phenotype (%) [9]: 1%
Population Mitotic Cells (%) [9]: 30%
Population Normal (%) [9]: 97%
Population Pyknosed Nuclei (%) [9]: 21%
Population Tubulin-Different-Phenotype (%) [9]: 33%
Total Cell Count [9]: 109
Population Apoptotic (%) [10]: 36%
Population Fragmented Nuclei (%) [10]: 40%
Population Healthy Nuclei (%) [10]: 47%
Population Hoechst High Intensity Objects (%) [10]: 5%
Population Membrane Permeable-Phenotype (%) [10]: 12%
Population Mitochondria Different-Phenotype (%) [10]: 9%
Population Mitotic Cells (%) [10]: 63%
Population Normal (%) [10]: 94%
Population Pyknosed Nuclei (%) [10]: 12%
Population Tubulin-Different-Phenotype (%) [10]: 70%
Total Cell Count [10]: 92
Population Apoptotic (%) [11]: 50%
Population Fragmented Nuclei (%) [11]: 21%
Population Healthy Nuclei (%) [11]: 69%
Population Hoechst High Intensity Objects (%) [11]: 2%
Population Membrane Permeable-Phenotype (%) [11]: 0%
Population Mitochondria Different-Phenotype (%) [11]: 7%
Population Mitotic Cells (%) [11]: 50%
Population Normal (%) [11]: 97%
Population Pyknosed Nuclei (%) [11]: 8%
Population Tubulin-Different-Phenotype (%) [11]: 33%
Total Cell Count [11]: 141
Population Apoptotic (%) [12]: 75%
Population Fragmented Nuclei (%) [12]: 29%
Population Healthy Nuclei (%) [12]: 61%
Population Hoechst High Intensity Objects (%) [12]: 3%
Population Membrane Permeable-Phenotype (%) [12]: 2%
Population Mitochondria Different-Phenotype (%) [12]: 5%
Population Mitotic Cells (%) [12]: 25%
Population Normal (%) [12]: 96%
Population Pyknosed Nuclei (%) [12]: 9%
Total Cell Count [12]: 131
